One may read the inhibition as how much of the control response was suppressed. Lower therefore signals a response near the control. For orientation: IC50 means the point on the concentration scale where inhibition reaches its midpoint. Read a high IC50 as weaker potency in that assay.

Where “and” joins values, the source holds several entries; their conditions need not be identical. Equal values may be shown once. Bridge positions count the residues as written; N and C are the ends. Peptide text beside a SMILES is read from it. I, II: the chains in the order shown.

T1 sequence (P09790 whole entry): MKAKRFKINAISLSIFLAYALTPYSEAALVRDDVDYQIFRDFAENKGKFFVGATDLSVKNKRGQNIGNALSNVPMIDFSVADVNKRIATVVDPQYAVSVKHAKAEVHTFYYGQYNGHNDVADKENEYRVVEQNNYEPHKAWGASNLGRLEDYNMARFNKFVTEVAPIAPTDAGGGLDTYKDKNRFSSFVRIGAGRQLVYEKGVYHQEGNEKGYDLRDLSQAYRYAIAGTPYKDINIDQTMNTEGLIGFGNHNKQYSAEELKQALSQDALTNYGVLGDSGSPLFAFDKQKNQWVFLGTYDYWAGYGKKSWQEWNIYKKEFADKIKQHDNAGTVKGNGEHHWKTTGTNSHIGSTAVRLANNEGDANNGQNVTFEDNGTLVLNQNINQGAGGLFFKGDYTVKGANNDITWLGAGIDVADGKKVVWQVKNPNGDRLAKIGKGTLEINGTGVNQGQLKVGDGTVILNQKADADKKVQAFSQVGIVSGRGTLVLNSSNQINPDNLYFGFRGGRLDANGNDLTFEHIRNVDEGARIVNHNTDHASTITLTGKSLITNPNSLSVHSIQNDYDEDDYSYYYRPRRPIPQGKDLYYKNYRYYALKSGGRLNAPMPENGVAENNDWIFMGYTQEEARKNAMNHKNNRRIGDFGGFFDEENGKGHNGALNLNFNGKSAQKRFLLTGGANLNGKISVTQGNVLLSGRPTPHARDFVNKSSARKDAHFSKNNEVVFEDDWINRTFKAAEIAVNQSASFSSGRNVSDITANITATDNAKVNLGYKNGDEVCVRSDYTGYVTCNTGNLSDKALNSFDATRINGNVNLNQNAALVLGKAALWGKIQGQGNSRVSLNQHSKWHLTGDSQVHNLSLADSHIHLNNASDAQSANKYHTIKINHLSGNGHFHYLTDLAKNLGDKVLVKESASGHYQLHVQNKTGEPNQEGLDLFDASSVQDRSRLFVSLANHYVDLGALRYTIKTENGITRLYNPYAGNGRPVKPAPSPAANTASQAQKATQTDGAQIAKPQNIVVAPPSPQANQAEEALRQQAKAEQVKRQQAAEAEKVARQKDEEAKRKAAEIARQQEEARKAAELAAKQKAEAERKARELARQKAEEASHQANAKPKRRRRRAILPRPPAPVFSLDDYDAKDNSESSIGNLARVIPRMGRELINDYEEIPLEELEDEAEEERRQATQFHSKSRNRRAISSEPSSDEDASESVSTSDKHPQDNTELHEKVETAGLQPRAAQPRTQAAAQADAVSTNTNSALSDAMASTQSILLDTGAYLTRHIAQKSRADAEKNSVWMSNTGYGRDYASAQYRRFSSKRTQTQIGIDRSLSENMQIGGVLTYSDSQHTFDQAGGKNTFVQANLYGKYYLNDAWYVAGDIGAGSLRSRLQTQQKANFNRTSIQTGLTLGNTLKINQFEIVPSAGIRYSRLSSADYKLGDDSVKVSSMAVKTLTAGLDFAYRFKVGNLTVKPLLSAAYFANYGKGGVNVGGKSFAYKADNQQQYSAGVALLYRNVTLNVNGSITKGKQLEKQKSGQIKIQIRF
Sequence of IgA-specific serine endopeptidase autotransporter (Neisseria gonorrhoeae) (P09790 whole entry): as above

The first experiment addresses IgA-specific serine endopeptidase autotransporter (Neisseria gonorrhoeae) (UniProt P09790). The experiment is described as follows: Tested for inhibitory activity against IgA1 proteinase at >2 mM. A digest of the protocol: (§1)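 Type 1 and type 2 IgA1 proteinases from N. gonorrhoeae, partially purified from cell-free defined-medium cultures and stored at -70 °C. Peptides were in 0.05 M Tris-HCl, pH 7.5, and preincubated with enzyme for 30 min at 37 °C. Substrate was monoclonal monomeric human serum IgA1, 125I-labelled. Samples were taken at 10-min intervals over 30 min and run on SDS-PAGE with autoradiography. Fd, Fc and uncleaved α-chain bands were counted, and the rate came from the slope of percent cleavage versus time.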
Compound `CC(=O)N[C@H](C(=O)N1CCC[C@H]1C(=O)N1CCC[C@H]1C(=O)N[C@H](C(=O)N1CCC[C@H]1C(=O)N[C@@H](CSSC[C@H](NC(=O)[C@@H]1CCCN1C(=O)[C@@H](NC(=O)[C@@H]1CCCN1C(=O)[C@@H]1CCCN1C(=O)[C@@H](NC(C)=O)[C@@H](C)O)[C@@H](C)O)C(=O)N1CCC[C@H]1C(=O)N[C@@H](CO)C(N)=O)C(=O)N1CCC[C@H]1C(=O)N[C@@H](CO)C(N)=O)[C@H](C)O)[C@@H](C)O` displayed an inhibition of 0%.

For the next experiment the target is unchanged. The experiment is described as follows: Percent inhibition was tested against IgA1 proteinase at 0.30 mM. The gist of the method:
as §1
`C[C@H](O)[C@H](NC(=O)[C@@H]1CCCN1C(=O)[C@@H]1CCCN1C(=O)[C@@H](N)[C@@H](C)O)C(=O)N1CCC[C@H]1C(=O)N[C@@H](CO)C(=O)N1CCC[C@H]1C(=O)N[C@@H](CO)C(=O)N[C@H](C(=O)N1CCC[C@H]1C(=O)N1CCC[C@H]1C(=O)N[C@H](C(=O)N1CCC[C@H]1C(=O)N[C@@H](CO)N1CCC[C@H]1C(=O)N[C@@H](CO)C(=O)O)[C@@H](C)O)[C@H](C)O` had an inhibition of 19%.

A further experiment addresses T1, IgA-specific serine endopeptidase autotransporter (Neisseria gonorrhoeae, UniProt P09790). The experiment in a line: Tested for inhibitory activity against IgA1 proteinase. The gist of the method: as §1
In turn, `CC(=O)N[C@H](C(=O)N1CCC[C@H]1C(=O)N1CCC[C@H]1C(=O)N[C@H](C(=O)N1CCC[C@H]1C(=O)N[C@@H](CO)C(=O)N1CCC[C@H]1C(=O)N[C@@H](CSSC[C@H](NC(=O)[C@@H]1CCCN1C(=O)[C@H](CO)NC(=O)[C@@H]1CCCN1C(=O)[C@@H](NC(=O)[C@@H]1CCCN1C(=O)[C@@H]1CCCN1C(=O)[C@@H](NC(C)=O)[C@@H](C)O)[C@@H](C)O)C(N)=O)C(N)=O)[C@@H](C)O)[C@@H](C)O` came in with a half-inhibitory concentration (IC50) of 3300 µM.

The compound `CC(=O)N[C@H](C(=O)N1CCC[C@H]1C(=O)N1CCC[C@H]1C(=O)N[C@H](C(=O)N1CCC[C@H]1C(=O)N[C@@H](CSSC[C@H](NC(=O)[C@@H]1CCCN1C(=O)[C@@H](NC(=O)[C@@H]1CCCN1C(=O)[C@@H]1CCCN1C(=O)[C@@H](NC(C)=O)[C@@H](C)O)[C@@H](C)O)C(=O)N1CCC[C@H]1C(=O)N[C@@H](CO)C(N)=O)C(=O)N1CCC[C@H]1C(=O)N[C@@H](CO)C(N)=O)[C@@H](C)O)[C@@H](C)O` registered a concentration for half-maximal inhibition (IC50) of 5150 µM.

For the compound `CC(=O)N[C@@H](CSSC[C@H](NC(C)=O)C(=O)N1CCC[C@H]1C(=O)N1CCC[C@H]1C(=O)N[C@H](C(=O)N1CCC[C@H]1C(=O)N[C@@H](CO)C(=O)N1CCC[C@H]1C(=O)N[C@@H](CO)C(N)=O)[C@@H](C)O)C(=O)N1CCC[C@H]1C(=O)N1CCC[C@H]1C(=O)N[C@H](C(=O)N1CCC[C@H]1C(=O)N[C@@H](CO)C(=O)N1CCC[C@H]1C(=O)N[C@@H](CO)C(N)=O)[C@@H](C)O` (I: Ac-CPPTPSPS-NH2 / II: Ac-CPPTPSPS-NH2; disulfide I:1-II:1), the half-maximal inhibitory concentration (IC50) was 1810 µM and 3450 µM.

As for Ac-CPPTPSPS-NH2, the IC50 is 310 µM and 120 µM.

On to Ac-TPPTPCPS-NH2, for which the half-inhibitory concentration (IC50) was 200 µM and 50 µM.

Consider Ac-TPPTPSPC-NH2, for which the IC50 was 1030 µM and 490 µM.

As to Ac-TPPTPSPS-NH2, the half-inhibitory concentration (IC50) is 9350 µM and 6680 µM.

Regarding Ac-TPPTPSPS-OH, the IC50 is 1570 µM and 510 µM.

As to H-TPPTPSPS-NH2, the 50% inhibitory concentration (IC50) was 400 µM and 180 µM.

In the case of H-TPPTPSPS-OH, the IC50 is 260 µM and 500 µM.

H-TPPTPSPSTPPTPSPS-OH registered an IC50 of 310 µM.

The target of the next experiment is T1, IgA-specific serine endopeptidase autotransporter. The experiment in a line: Tested for inhibitory activity against IgA1 proteinase in 40% TFE. A digest of the protocol: (§2)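 Buffer contained 40% trifluoroethanol to dissolve the peptide. Type 1 and type 2 N. gonorrhoeae IgA1 proteinases (partially purified) were preincubated with inhibitor for 30 min at 37 °C, then cleaved 125I-labelled monomeric human IgA1. Samples were taken every 10 min over 30 min, boiled and run on SDS-PAGE. Fd/Fc/α-chain segment counts gave percent cleavage, and the rate was taken from the slope.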
Consider `CC(=O)N[C@H](C(=O)N1CCC[C@H]1C(=O)N1CCC[C@H]1C(=O)N[C@@H](CSSC[C@H](NC(=O)[C@@H]1CCCN1C(=O)[C@@H]1CCCN1C(=O)[C@@H](NC(C)=O)[C@@H](C)O)C(=O)N1CCC[C@H]1C(=O)N[C@@H](CO)C(=O)N1CCC[C@H]1C(=O)N[C@@H](CO)C(N)=O)C(=O)N1CCC[C@H]1C(=O)N[C@@H](CO)C(=O)N1CCC[C@H]1C(=O)N[C@@H](CO)C(N)=O)[C@@H](C)O` (I: Ac-TPPCPSPS-NH2 / II: Ac-TPPCPSPS-NH2; disulfide I:4-II:4), for which the IC50 worked out at 200 µM.

For another experiment the target is unchanged. The experiment in a line: Tested for inhibitory activity against IgA1 proteinase assayed in 40% TFE. The gist of the method:
as §2
In turn, `CC(=O)N[C@H](C(=O)N1CCC[C@H]1C(=O)N1CCC[C@H]1C(=O)N[C@@H](CSSC[C@H](NC(=O)[C@@H]1CCCN1C(=O)[C@@H]1CCCN1C(=O)[C@@H](NC(C)=O)[C@@H](C)O)C(=O)N1CCC[C@H]1C(=O)N[C@@H](CO)C(=O)N1CCC[C@H]1C(=O)N[C@@H](CO)C(N)=O)C(=O)N1CCC[C@H]1C(=O)N[C@@H](CO)C(=O)N1CCC[C@H]1C(=O)N[C@@H](CO)C(N)=O)[C@@H](C)O` (I: Ac-TPPCPSPS-NH2 / II: Ac-TPPCPSPS-NH2; disulfide I:4-II:4) displayed an IC50 of 170 µM.

These data come from ChEMBL document CHEMBL1124240, “Substrate analogue inhibitors of the IgA1 proteinases from Neisseria gonorrhoeae” (J Med Chem, 1988).
